A selection: hits, their analogues and other compounds. The true share with any hit is near 2.1%.
LMPTP block = LMPTP (human) inhibition; recombinant LMPTP-A, OMFP fluorogenic substrate, fluorescence intensity; inhibition, % at 20 µM; hit rate 0.22% among 360,000; AID 651560;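 active = compounds that cut the enzyme signal by at least half of the control window in the single-dose screen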;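 also: plate controls were DMSO wells with enzyme plus substrate for no effect and substrate without enzyme for full effect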
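Material: LMPTP-A; amount: 0.625 nM enzyme; doses: single 20 µM dose; times: reaction 50 min, room temperature, dark; technique: fluorescence intensity of OMFP turnover product; benchmarks: no-enzyme and uninhibited controls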
Scp1 inh = inhibitors of human Scp-1 phosphatase. Q9GZU7. Recombinant Scp1, phosphopeptide, malachite green phosphate absorbance. inhibition, % at 20 µM. hit rate 0.88% among 340,000. AID 493091;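 active = inhibition above about 50% at 20 µM, limit read from the data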;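 also: plate controls were DMSO wells with enzyme for no effect and wells lacking enzyme for full effect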
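Times: enzyme reaction 45 min at room temperature, colour 5 min, stabilisation 30 min. Material: SCP-1 catalytic fragment, aa 76-261. Medium: Acidic Tris acetate buffer with magnesium and detergent. Signal: colorimetric free-phosphate detection, absorbance 630 nm. Read-out basis: % inhibition of SCP-1 phosphate liberation. Reagent: Phosphorylated 17-residue peptide substrate.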
DNMT1 inh = blocks human DNA methyltransferase DNMT1 | DNMT1 molecular beacon, Hinp1I cleavage, fluorescence | inhibition (reported as % activation of signal), % at 10 µM | hit rate 0.83% among 360,000 | AID 588458; in the data active = inhibition above about 50%
GRK2 aptamer HTS = blocks RNA aptamer binding to human GRK2; P25098; bead flow cytometry, FAM-aptamer displacement from GRK2; inhibition of aptamer binding, % at 10 µM; hit rate 0.59% among 330,000; AID 488847;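 active = inhibition of aptamer binding above 40%, roughly 3 SD of noise, on plates passing a quality check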;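 also: median bead fluorescence of bound FAM aptamer so fluorescent compounds give negative values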
Target sequence (P25098 whole entry, looked up): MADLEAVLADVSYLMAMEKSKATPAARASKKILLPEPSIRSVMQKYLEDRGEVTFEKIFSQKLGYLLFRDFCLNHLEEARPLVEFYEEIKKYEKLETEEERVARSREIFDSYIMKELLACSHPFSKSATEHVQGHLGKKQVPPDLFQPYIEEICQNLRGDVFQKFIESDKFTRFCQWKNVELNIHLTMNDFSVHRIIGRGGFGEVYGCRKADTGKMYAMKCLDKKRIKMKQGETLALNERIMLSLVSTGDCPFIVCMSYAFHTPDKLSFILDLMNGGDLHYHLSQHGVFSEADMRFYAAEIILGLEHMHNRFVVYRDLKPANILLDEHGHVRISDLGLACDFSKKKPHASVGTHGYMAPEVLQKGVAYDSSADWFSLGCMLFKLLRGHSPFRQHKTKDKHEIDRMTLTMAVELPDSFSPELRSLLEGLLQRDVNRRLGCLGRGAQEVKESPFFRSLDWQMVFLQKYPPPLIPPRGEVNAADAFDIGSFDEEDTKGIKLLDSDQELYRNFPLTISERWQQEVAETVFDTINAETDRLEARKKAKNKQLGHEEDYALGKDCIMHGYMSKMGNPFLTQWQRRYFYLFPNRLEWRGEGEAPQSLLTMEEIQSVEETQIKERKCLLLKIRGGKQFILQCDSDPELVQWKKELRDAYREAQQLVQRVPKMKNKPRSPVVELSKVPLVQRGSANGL
SUMO1 PPI mod = SUMO1-SIM interaction modulation; AID 602429; inhibition, % at 20 µM; SUMO1 binding to a labelled peptide, TR-FRET, 1 h; hit rate 0.33% among 360,000; P63165; in the data active = inhibition above about 37%
STEP block = blocks human striatal-enriched tyrosine phosphatase; inhibition, % at 20 µM; hit rate 0.25% among 360,000; recombinant STEP, OMFP fluorogenic substrate, fluorescence;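 active = inhibition at 20 µM, scaled per plate between control wells, above about 37%, limit read from the data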;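 also: 0% = DMSO with enzyme and substrate and 100% = substrate only without enzyme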
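Material: STEP (striatal-enriched tyrosine phosphatase) enzyme, cell-free; Compound dosing: 20 µM single dose in 1% DMSO; Technique: fluorescence read at 480 nm ex / 540 nm em; Times: reaction 20 min, ambient temperature; Medium: 50 mM Bis-Tris pH 6.0 with 2.5 mM DTT and 0.005% Tween 20; Also added: OMFP at 25 µM.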
GRK2 CP1 = confirmation of human GRK2 inhibitors displacing RNA aptamer. bead-bound GRK2, FAM-aptamer displacement, flow cytometry. hit rate 4% among 2,000. aptamer displacement, % at 10 µM. AID 504451. shares compounds with GRK2 aptamer HTS;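 active = aptamer displacement above 40%, near three times the noise of non-fluorescent compounds, on plates passing quality checks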;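 also: negative values mostly reflect intrinsic compound fluorescence rather than true enhancement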
Aptamer quench SP = aptamer fluorescence quenching in GRK2 counter-screen; fluorescence response (% of DMSO), % at 10 µM; shares compounds with GRK2 aptamer HTS; 2,000 tested, under 10 active; AID 504580; Carboxyfluorescein RNA aptamer on beads, flow cytometry quenching; active compounds read low;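 active = compounds that quench the bead-bound fluorescent RNA probe, cutting fluorescence to under half of the solvent control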;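 also: counterscreen run without GRK2 so only probe quenching by compound is measured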
GRK2 CP2 = human GRK2 inhibition confirmation, cherry pick 2. shares compounds with GRK2 aptamer HTS. inhibition of aptamer binding, % at 10 µM. bead-bound GRK2, FAM-aptamer displacement, flow cytometry. 360 tested, under 10 active;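 active = inhibition of aptamer binding above 40%, about triple the noise seen with nonglowing compounds, on plates passing quality control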;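 also: negative values mostly come from compounds that fluoresce themselves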
FAM quench SP = counter-screen for GRK2 binding hits: quenchers of fluorescent RNA aptamer | shares compounds with GRK2 aptamer HTS | carboxyfluorescein RNA aptamer beads, flow cytometry quenching; active compounds read low | fluorescence response vs DMSO, % at 10 µM | 360 tested, under 10 active | AID 588494;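 active = response vs DMSO under 50%, meaning signal dropped by over half, treated as fluorescence quencher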;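 also: labelled aptamer on streptavidin beads without GRK2 as a quench counter-screen; 100% = bead fluorescence of DMSO wells and lower means quenching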
Numbers without * were called inactive; x = not tested or not shown.

SMILES	LMPTP block	Scp1 inh	DNMT1 inh	GRK2 aptamer HTS	SUMO1 PPI mod	STEP block	GRK2 CP1	Aptamer quench SP	others
Cc1nn(-c2ccc(Cl)cc2)c(=O)c2ccccc12	-1	-6	0	96*	-3	-2	2	97
CC(=O)N1c2ccc(S(=O)(=O)NCCC(=O)NCCc3cccc(C)c3)cc2CC1C (stereo not given)	-1	-6	-1	77*	3	-2	-4	99
Cc1ccc(-n2ncc3c(SCC(=O)NNC(=O)C(C)C)ncnc32)cc1	-1	3	10	97*	6	-5	-1	100
COc1ccc(NC(=O)Nc2cccc3c2O[C@H](CN(C)C(=O)Nc2ccc(OC)cc2)[C@@H](C)CN([C@H](C)CO)C3=O)cc1	-1	0	0	0	-3	2	x	x
Cc1cccc(NC(=O)CSc2c3c(nc4ccccc24)CCC3)n1	0	-13	-1	0	-4	-4	x	x	GRK2 CP2=18;FAM quench SP=98
Cc1ccc(NC(=O)CCS(=O)(=O)c2ccc(Br)cc2)nc1	-1	2	-3	0	0	1	1	96
Cc1noc(C)c1COc1cccc(C(=O)NCc2ccccc2Cl)c1	1	-5	-1	1	18	-5	2	94
O=c1c2ccccc2nc2n1CCc1c-2[nH]c2ccccc12	-1	-14	7	19	-1	0	3	95
COCCN(C(=O)CCC(=O)Nc1nccs1)C(C(=O)NCCC(C)C)c1ccc(OC)cc1 (stereo not given)	0	-8	1	2	-1	-1	x	x
Cc1nc2ccccc2c(=O)n1Cc1ccco1	-2	-8	-4	0	7	4	x	x
Cc1cccc(NS(=O)(=O)c2ccc(C)c(C(=O)NCC(c3cccs3)N(C)C)c2)c1 (stereo not given)	-1	-4	0	x	2	0	x	x
Cc1ccc(NC2=C(Cl)C(=O)OC2OC(C)C)cc1 (stereo not given)	0	-4	4	47*	1	-3	0	97
Cc1ccccc1N1CC(C(=O)N2CCCCCC2)CC1=O (stereo not given)	1	-7	0	65*	-7	0	-2	98
COCCn1nnnc1C(c1ccccn1)N1CCN(c2cc(Cl)ccc2C)CC1 (stereo not given)	2	0	-6	97*	-3	0	-1	102
CCOc1ccc(NC(=O)CC2C(=O)N(CC)C(=S)N2CCNC(C)=O)cc1 (stereo not given)	-1	-4	2	70*	-3	3	x	x	GRK2 CP2=11;FAM quench SP=100
O=C(CNC(=O)Cc1ccccc1)NCC(=O)N1CCCCC1	-2	-8	0	2	2	0	x	x
O=C(Cc1ccccc1)NC1CCCCC1	0	x	3	x	-1	0	x	x
CC(C)C[C@H]1CNC(=O)C(=O)N1C[C@H](Cc1ccc(O)cc1)NC(=O)Cc1ccccc1	-2	x	x	x	1	x	x	x
OCCNc1nc2ccccc2nc1NCCO	-1	-17	1	0	1	-1	x	x
CCOc1ccc2nc(NC3=NC(c4ccc(OC)cc4)CC(=O)N3)nc(C)c2c1 (stereo not given)	57*	11	-8	38	6	86*	-25	107
COc1ccc2nc(NC(=O)C3CCCN(S(=O)(=O)c4cccc5nonc45)C3)sc2c1 (stereo not given)	3	-4	-10	87*	-9	3	0	102
NC(=O)C(NN=C(c1ccccc1)c1ccccc1)c1ccccc1 (stereo not given)	-1	x	30	x	5	4	x	x
